Drawing on ChEMBL document CHEMBL1121506, “Evaluation of rotenone and related compounds as antagonists of slow-reacting substance of anaphylaxis” (J Med Chem, 1980), this text covers IC50, Collapse time and Inhibition for twelve compounds.

≈ marks a conversion by molar mass, not a printed value.

The species named for assay [1] is Cavia porcellus. Nature of the assay: Compound was evaluated for the inhibitory activity against slow reacting substance of anaphylaxis (SRS-A) of guinea pig ileum. The assay is classed as functional, organism-based. The procedure, abridged:
(§1)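 Guinea pig ileum strip in Tyrode's solution at 37 °C, aerated with 95% O2-5% CO2. SRS-A came from rat peritoneal shock fluid after passive peritoneal anaphylaxis, and its specificity was checked against atropine (5 × 10^-7 M) and mepyramine (10^-6 M). The SRS-A dose was set to give ca. 60% of maximal contraction. Antagonist was added 2 min before challenge; percent inhibition was read, and IC50 was interpolated from dose-response curves.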

Assay [2] deals with Cavia porcellus. Nature of the assay: Compound was evaluated in vivo for collapse time in guinea pig anaphylaxis model at dose 10 mg/kg. The assay is classed as functional. The procedure, abridged: (§2)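 Guinea pigs were sensitized with 10% ovalbumin (1 mL s.c. plus 1 mL i.p.), and about 4 weeks later received the antagonist orally. They were then exposed to aerosolized ovalbumin, with collapse time as the endpoint and no collapse within 6 min taken as maximal protection. Groups (4–15 animals) were compared with controls by one-way ANOVA and Dunnett's test after Bartlett's test.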

Assay [3] is filed under the species Cavia porcellus. Nature of the assay: Compound was evaluated for the inhibitory activity against Acetylcholine in guinea pig ileum. The assay is classed as functional. Set-up: concentration or dose not given beside the values.
The species entered for assay [4] is Cavia porcellus. The experiment in a line: Compound was evaluated for the inhibitory activity against Histamine in guinea pig ileum. Type of assay: functional. Set-up: concentration or dose not given beside the values.
The species named for assay [5] is Cavia porcellus. The experiment in a line: Compound was evaluated for the inhibitory activity against slow reacting substance of anaphylaxis (SRS-A) of guinea pig ileum;NA means not active. The assay is classed as functional, organism-based. The procedure, abridged: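 Guinea pig ileum strip in Tyrode's solution at 37 °C, aerated with 95% O2-5% CO2. SRS-A came from rat peritoneal shock fluid after passive peritoneal anaphylaxis, dosed to give ca. 60% of maximal contraction. Atropine (5 × 10^-7 M) and mepyramine (10^-6 M) checks were run. Antagonist was added 2 min before SRS-A challenge, and percent inhibition recorded. IC50 was interpolated from two or at least three dose-response curves.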

Assay [6] is filed under the species Cavia porcellus. Nature of the assay: Compound was evaluated for the inhibitory activity against Serotonin in guinea pig ileum. The assay is classed as functional.
The subject of assay [7] is Cavia porcellus. The experiment in a line: Compound was evaluated in vivo for collapse time in guinea pig anaphylaxis model at dose 5 mg/kg. The assay is classed as functional. Put shortly: as §2
Assay [8] is filed under the species Cavia porcellus. The experiment in a line: Compound was evaluated for the inhibitory activity against slow reacting substance of anaphylaxis (SRS-A) of guinea pig ileum;NA denotes not active. Type of assay: functional, organism-based. Put shortly:
as §1

Broadly, the IC50 is the concentration at which inhibition is half-maximal. In the assay listed under Cavia porcellus [1], `C=C(C)[C@H]1Cc2c(ccc3c2OC2COc4cc(OC)c(OC)cc4C2/C3=N/O)O1` (stereo not given in full) came in with an IC50 of 0.4 µg/mL (≈ 0.977 µM). The Collapse time in the assay on Cavia porcellus [2] is given as 248 s.

By Inhibition is commonly meant the share of the control response that was lost under treatment. The compound `C=C(C)[C@H]1Cc2c(ccc(C(=O)Cc3cc(OC)c(OC)cc3OCC(=O)O)c2O)O1` gave a Collapse time with Cavia porcellus [2] of 167 s. Also, the Inhibition in the assay filed under Cavia porcellus [3] and in the assay filed under Cavia porcellus [4] was 0% throughout. Also, in the assay listed under Cavia porcellus [5], the IC50 result is on record as “Not Active”.

`C=C(C)[C@H]1Cc2c(ccc3c2OC2COc4cc(OC)c(OC)cc4C2/C3=N/OC(C)=O)O1` (stereo not given in full) showed an IC50 in the assay filed under Cavia porcellus [1] of 0.4 µg/mL (≈ 0.886 µM).

Take `C=C(C)[C@H]1Cc2c(ccc3c2O[C@H]2COc4cc(OC)c(OC)cc4[C@H]2C3=O)O1`: the IC50 in the assay filed under Cavia porcellus [1] was determined as 0.0247 µg/mL (≈ 0.0626 µM). Moreover, the Collapse time in the assay on Cavia porcellus [2] is on record as 240 s. Also, the results for the Inhibition in the assay filed under Cavia porcellus [3], in the assay listed under Cavia porcellus [6] and in the assay filed under Cavia porcellus [4] were 11%, 87% and 28%, respectively.

Consider `COc1cc2c(cc1OC)[C@@H]1C(=O)c3ccc4c(c3O[C@@H]1CO2)C[C@H](C(C)C)O4`, for which, in the assay filed under Cavia porcellus [1], the IC50 came out at 0.0238 µg/mL (≈ 0.06 µM). The values for the Inhibition in the assay filed under Cavia porcellus [3], in the assay filed under Cavia porcellus [6] and in the assay listed under Cavia porcellus [4] were 25%, 60% and 29%, respectively.

In the case of `C=C(C)[C@H]1Cc2c(ccc3c2OC2COc4cc(OC)c(OC)cc4C2(OC(C)=O)C3=O)O1` (stereo not given in full) [ACETYLROTENOLENE], the Inhibition in the assay listed under Cavia porcellus [3] and in the assay filed under Cavia porcellus [4] was 0% in each case. The IC50 entry in the assay filed under Cavia porcellus [5] was “Not Active”.

`C=C(C)[C@H]1Cc2c(ccc3c(=O)c4c(oc23)COc2cc(OC)c(OC)cc2-4)O1` [DEHYDROROTENONE]: the Collapse time is listed as 248 s in the assay on Cavia porcellus [2] and 216 s with Cavia porcellus [7]. Further, the Inhibition in the assay filed under Cavia porcellus [3] and in the assay filed under Cavia porcellus [4] was 0% each time. Besides, the IC50 result in the assay filed under Cavia porcellus [8] is recorded as “Not Active”.

In the assay listed under Cavia porcellus [1], `CCCc1c(OCC(O)COc2ccc3c(=O)cc(C(=O)[O-])oc3c2CCC)ccc(C(C)=O)c1O.[Na+]` (stereo not given) [FPL-55712 SODIUM SALT] yielded an IC50 of 0.042 µg/mL. The same compound showed a Collapse time with Cavia porcellus [2] of 253 s. Further, the Inhibition in the assay listed under Cavia porcellus [3], in the assay listed under Cavia porcellus [6] and in the assay listed under Cavia porcellus [4] was 0% each time.

In the assay filed under Cavia porcellus [1], `COc1cc2c(cc1OC)[C@@H]1C(=O)c3ccc4oc(C(C)C)cc4c3O[C@@H]1CO2` [ISOROTENONE] displayed an IC50 of 0.062 µg/mL (≈ 0.157 µM). This compound yielded a Collapse time with Cavia porcellus [2] of 211 s. The figures for the Inhibition in the assay listed under Cavia porcellus [3] and in the assay listed under Cavia porcellus [4] were 28% and 30%, respectively.

Turning to `C=C(C)[C@H]1Cc2c(ccc3c2OC2COc4cc(OC)c(OC)cc4C2/C3=N/OC(=O)OCC)O1` (stereo not given in full) [O-CARBETHOXY ROTENONE OXIME], the IC50 in the assay listed under Cavia porcellus [1] is 0.4 µg/mL (≈ 0.831 µM).

For the compound `C=C(C)[C@H]1Cc2c(ccc3c2O[C@@H]2COc4cc(OC)c(OC)cc4[C@@H]2C3=O)O1` [ROTENONE], in the assay listed under Cavia porcellus [1], the IC50 was 0.0155 µg/mL (≈ 0.0393 µM). The Collapse time in the assay on Cavia porcellus [7] was 288 s. Besides, the Inhibition came to 15% in the assay listed under Cavia porcellus [3], 92% in the assay filed under Cavia porcellus [6] and 38% in the assay listed under Cavia porcellus [4].

For `COc1cc2c(cc1OC)[C@]1(O)C(=O)c3ccc4c(c3O[C@@H]1CO2)C=CC(C)(C)O4` [TEPHROSIN], the IC50 in the assay filed under Cavia porcellus [1] came to 0.2 µg/mL (≈ 0.487 µM).
